Bioassay records (PubChem BioAssay)
Shown are actives, neighbours in structure and some others; about 0.79% of the full set was active somewhere.
bIAP act: intestinal alkaline phosphatase (bovine) activation. activation factor at 20 µM. 200,000 tested, 0.17% active. purified bovine IAP, CDP-star luminescence, 30 min; hits give high values; fold of DMSO-control signal, blank-subtracted;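 active = activation factor of 2 or more at 20 µM, a signal rise over negative controls twice the positive control's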
hIAP act: increases human intestinal alkaline phosphatase activity; P09923; purified human IAP, CDP-Star luminescence, 30 min; hits give high values; 1 = vehicle-only enzyme, 0 = enzyme-free background; activation factor at 10 µM; 330,000 tested, 0.16% active; AID 2524;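 active = activation factor of the enzyme at least 2-fold when tested at 20 µM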
Target sequence (P09923 whole entry, looked up): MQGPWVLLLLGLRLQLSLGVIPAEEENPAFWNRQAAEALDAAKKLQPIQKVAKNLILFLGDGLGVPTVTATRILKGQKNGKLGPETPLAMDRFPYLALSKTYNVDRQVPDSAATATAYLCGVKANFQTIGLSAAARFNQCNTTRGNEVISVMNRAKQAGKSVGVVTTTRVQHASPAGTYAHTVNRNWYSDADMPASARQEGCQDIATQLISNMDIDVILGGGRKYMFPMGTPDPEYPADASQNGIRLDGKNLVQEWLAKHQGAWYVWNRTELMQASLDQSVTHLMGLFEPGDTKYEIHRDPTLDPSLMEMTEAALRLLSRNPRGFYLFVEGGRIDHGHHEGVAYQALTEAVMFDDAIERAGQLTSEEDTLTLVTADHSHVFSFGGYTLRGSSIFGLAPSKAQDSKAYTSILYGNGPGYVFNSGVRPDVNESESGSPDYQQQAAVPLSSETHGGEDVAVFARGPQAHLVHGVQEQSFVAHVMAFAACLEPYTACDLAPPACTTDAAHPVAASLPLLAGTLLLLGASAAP
bIAP inh: intestinal alkaline phosphatase (bovine) inhibition; inhibition, % at 20 µM; purified bovine IAP, CDP-star luminescence, 30 min; 190,000 tested, under 10 active;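 active = over 50% inhibition of intestinal alkaline phosphatase at 20 µM in the single-dose screen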
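System: purified bovine intestinal alkaline phosphatase (IAP) enzyme; Input: IAP diluted 1/65,000,000 in the well; Measured by: CDP-star luminescence signal; Compound dosing: 20 µM single dose; Incubation: 30 min reaction at room temperature.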
mIAP act: mouse IAP activation; muIAP, CDP-Star luminescence, 30 min; hits give high values; 1 = vehicle-only enzyme signal, 0 = enzyme-free wells; activation factor at 10 µM; 330,000 tested, 0.24% active;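 active = activation factor of at least 2 at 20 µM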
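Assay system: mouse IAP enzyme; reagent: chemiluminescent substrate CDP-Star; dosing: test compounds delivered from DMSO solution; schedule: 30 min at room temperature; measured by: luminescence from enzymatic CDP-Star hydrolysis; controls: DMSO-only wells and no-enzyme negative control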
hIAP block: blocks human intestinal alkaline phosphatase. purified IAP, CDP-Star luminescence, 30 min. inhibition, % at 10 µM. 330,000 tested, 0.12% active. AID 2544;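 active = inhibition reaching a set limit with compound at 10 µM in the primary screen, cut at about 35% in these data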;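 note: plate controls were DMSO wells with enzyme for no effect and no-enzyme buffer wells for full effect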
mIAP inh: mouse IAP inhibition | purified mouse IAP, CDP-Star luminescence, 30 min | inhibition, % at 10 µM | 330,000 tested, 0.2% active | AID 2806;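 active = inhibition of at least 40% at 10 µM in the primary screen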;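 note: plate controls were DMSO with enzyme for no effect and no enzyme wells for full effect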
Active calls of the source: *; i = inactive; x = not tested or not shown.

SMILES	bIAP act	hIAP act	bIAP inh	mIAP act	hIAP block	mIAP inh
Cc1ccc(NC(=S)NC2CC3CCCC(C2)N3Cc2ccco2)cc1 (stereo unspecified)	1.1	1.1	-11	1.5	-7	-53
COc1ccc(NC(=O)N(C)C[C@H]2Oc3ccc(NC(=O)Nc4ccc(C(F)(F)F)cc4)cc3C(=O)N([C@H](C)CO)C[C@@H]2C)cc1	x	0.87	x	2.1*	13	-110
Cc1nonc1OCCNc1ccc([N+](=O)[O-])cc1	2.2*	1	-121	0.89	-2	11
O=C(O)CC(c1ccc(Br)cc1)N1Cc2ccccc2C1=O (stereo unspecified)	x	0.97	x	1	3	-3
CCOC(=O)Cc1csc(NC(=O)CN2C(=O)c3ccccc3C2=O)n1	x	1	x	1	-2	0
CC1=NN(c2ccccc2)C(=O)/C1=C\C=C1/N(C)c2ccccc2C1(C)C	1.1	0.67	-7	0.64	33	36
CCOC(=O)c1cccc(NC(=O)Nc2ccc(OCC)cc2)c1	0.9	1.1	8	2.9*	-8	-191
O=C(NNC(=O)c1nn(-c2ccc(F)cc2)ccc1=O)c1ccc(Cl)cc1	x	0.87	x	0.8	13	20
COc1ccc(C(=O)Nc2nc3ccccc3[nH]2)cc1OC	2.2*	0.97	-122	0.96	3	4
C[C@@H]1CN([C@H](C)CO)C(=O)c2cc(NC(=O)C3CCCCC3)ccc2O[C@@H]1CN(C)Cc1ccc(C(F)(F)F)cc1	x	0.9	x	1.1	10	-7
CCn1nc(C)c(/C=N/NC(=O)c2ccc3c(c2)c(C)c(C)n3Cc2ccccc2)c1C	7*	0.84	i	4.3*	16	-326
CCc1ccc(NC(=O)Nc2cccc(OC)c2)cc1	0.9	1	6	2.5*	-2	-151
CCn1c(SCC(=O)NC2CC2)nnc1-c1cccc(OC)c1	x	1.2	x	1	-18	-2
Cc1ccc(-n2c(SCC(N)=O)nnc2-c2cccnc2)c(C)c1	1	0.99	3	2*	1	-103
N#CCc1ccc(NC(=O)Nc2cccc3ccccc23)cc1	x	1.3	x	2.1*	-27	-110
C[C@@H]1CN([C@@H](C)CO)C(=O)c2cc(NC(=O)Nc3ccc4c(c3)OCO4)ccc2O[C@H]1CN(C)S(=O)(=O)c1ccc(F)cc1	x	0.98	x	2.4*	2	-140
C[C@H](CO)N1C[C@H](C)[C@H](CN(C)S(=O)(=O)c2cccs2)Oc2ccc(NC(=O)Nc3ccc4c(c3)OCO4)cc2CC1=O	x	1	x	2.3*	-2	-129
Cc1n[nH]c(=O)c2c(NC(=O)CSc3ccccc3Cl)oc(C)c12	x	0.94	x	0.97	6	3
COc1ccc(C2=NOC(Cn3nc(-c4ccccc4)cc3C(=O)NCc3ccccc3OC)C2)cc1 (stereo unspecified)	x	1	x	2.1*	0	-107
C[C@H]1CN([C@@H](C)CO)C(=O)c2cc(NC(=O)NC3CCCCC3)ccc2O[C@H]1CN(C)C(=O)Nc1ccc(C(F)(F)F)cc1	x	0.98	x	2*	2	-102
O=C(OCC(=O)N1CCN(c2ccccc2)CC1)c1nc(Cl)ccc1Cl	x	1.2	x	1.1	-18	-9
CCS(=O)(=O)NCc1ccc2[nH]c3c(c2c1)CCCC3	1	1	-5	1.1	-2	-8
COc1cccc(NC(=S)N2CCN(S(C)(=O)=O)CC2)c1	x	1	x	0.99	-2	1
CC(=O)N1CCOc2ccc(S(=O)(=O)N3CCC(C(=O)Nc4ccc(C)cc4)CC3)cc21	x	1.4	x	1.2	-36	-17
CC(C)CNS(=O)(=O)c1ccc(NC(=O)Cn2nc(-c3ccc(F)cc3)ccc2=O)cc1	0.7	2.8*	27	1.1	-180	-7
SMILES	bIAP act	hIAP act	bIAP inh	mIAP act	hIAP block	mIAP inh
CCCOC(=O)c1ccc(Oc2cn[nH]c2-c2ccc(OCC(=O)NN)cc2O)cc1	x	2	x	1.1	-97	-5
CCCCC(CC)CNC(=O)C(Cc1ccccc1)NS(=O)(=O)c1ccc2c(c1)CCC(=O)N2 (stereo unspecified)	0.8	1.2	16	2.2*	-15	-120
S=C(NCC1CCCCC1)Nc1cccnc1	0.9	0.89	5	1	11	-1
O=C(NC1CC2CCC(C1)N2Cc1nnnn1Cc1ccco1)NC12CC3CC(CC(C3)C1)C2 (stereo unspecified)	3.4*	0.95	-235	1.4	5	-36
CCOC(=O)/C(C#N)=C/C=C1\C=Cc2ccccc2N1CC	1	0.69	-2	0.56	31	44*
CC(=O)c1cccc(OCc2cc(C(=O)N3CCC(N4CCCCC4)CC3)no2)c1	x	1.2	x	1	-21	-2
COc1ccccc1C(CNc1nc(C(F)(F)F)nc2ccccc12)N(C)C (stereo unspecified)	x	0.97	x	0.91	3	9
Cc1csc2c(N3CCN(C(=O)Nc4ccc(Cl)c(Cl)c4)CC3)ncnc12	x	1.4	x	2.4*	-43	-139
CCOC(=O)c1c(NC(=O)CN2CCCCC2)sc2c1CCC(C=O)=C2Cl	0.9	0.92	8	0.51	8	49*
CCCCSCCCNC(=O)Nc1ccc(CC)cc1	0.5	1.1	49	2.5*	-7	-146
Cc1cccc(NC(=O)CNC(=O)Cc2ccc3c(c2)OCCO3)c1C	x	1.1	x	1	-13	-2
O=C(NC(=S)NNC(=O)c1ccccc1O)c1ccco1	0.9	x	10	x	x	x
O=C(NNC(=O)c1cc(Br)c(Br)s1)c1csc(N2CCOCC2)n1	x	1.9	x	0.93	-95	7
Cc1cc(C)cc(SCc2noc(C(=O)NCC3CCCO3)c2C(=O)O)c1 (stereo unspecified)	0.9	1.1	6	1	-5	-2
NC(=O)c1ccc(NC(=O)CNC(=O)c2sc3ccccc3c2Cl)cc1	x	1.1	x	0.86	-9	14
COc1ccccc1NS(=O)(=O)c1cc(NC(=O)Nc2ccc(Cl)cc2Cl)ccc1N1CCCCC1	0.9	1.1	5	3.4*	-11	-244
COc1ccccc1NC(=S)NC(=O)/C=C/c1ccco1	1	0.91	5	0.58	9	42*
S=C(NCc1cccc(Cl)c1)NC1CCCCC1	1	1.3	5	2.5*	-29	-147
COc1ccc(-n2c(CN3CCN(c4ccccn4)CC3)nc3ccc([N+](=O)[O-])cc3c2=O)c(OC)c1	1	0.89	-4	0.97	11	3
CCc1ccc(-c2cc(C(=O)N/N=C/c3ccco3)[nH]n2)cc1	1	1.6	2	1	-65	-3
Cc1cc(O)c(-c2cc(C(=O)NCc3ccc4c(c3)OCO4)[nH]n2)cc1C	1.6	0.86	-56	1.3	14	-29
COc1cccc(OCCNC(=O)Nc2cc(F)c(F)cc2Cl)c1	1.1	1.1	-10	2.3*	-13	-133
COc1ccccc1NS(=O)(=O)c1cccc(NC(=O)NCCCl)c1	x	1.1	x	1.1	-9	-8
COc1c[nH]n(-c2ccccc2)c(=O)c1=O	x	1.1	x	1.2	-10	-16
Cc1ccccc1CC(=O)Nc1ccc(C(=O)N2CCCC2)cc1	x	1.2	x	1	-16	-2
